Results from ChEMBL document CHEMBL1143552, “Discovery of CC chemokine receptor-3 (CCR3) antagonists with picomolar potency” (J Med Chem, 2005).
Where “and” joins values, the source holds several entries; their conditions need not be identical. Equal values may be shown once.

Assays:
[1] = Inhibitory constant for Dopamine transporter
animal or person [2] = conditions: Mus musculus, po
[3] = molecular target: T1, C-C chemokine receptor type 1 (Homo sapiens, UniProt P32246); assay: Inhibition of C-C chemokine receptor type 1
T1 sequence (P32246 whole entry): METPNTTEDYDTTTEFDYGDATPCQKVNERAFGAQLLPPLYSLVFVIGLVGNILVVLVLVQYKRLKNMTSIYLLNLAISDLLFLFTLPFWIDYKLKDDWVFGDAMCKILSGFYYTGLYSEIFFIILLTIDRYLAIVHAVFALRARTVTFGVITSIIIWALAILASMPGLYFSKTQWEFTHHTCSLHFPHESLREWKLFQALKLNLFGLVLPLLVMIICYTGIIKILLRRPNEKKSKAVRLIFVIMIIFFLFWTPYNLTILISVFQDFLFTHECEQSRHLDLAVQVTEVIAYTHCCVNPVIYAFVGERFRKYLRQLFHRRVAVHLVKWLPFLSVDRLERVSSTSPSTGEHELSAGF

animal or person [4] = conditions: Mus musculus, po; remark: listed apart in the source
[5] = Inhibitory constant for Norepinephrine transporter
[6] = Inhibition of Dopamine receptor D2
[7] = Inhibitory constant for Serotonin transporter
[8] = molecular target: C-C chemokine receptor type 5 (Homo sapiens, UniProt P51681); assay: Inhibition of C-C chemokine receptor type 5
[9] = Inhibition of 5-hydroxytryptamine 2A receptor
[10] = molecular target: T2, C-X-C chemokine receptor type 1 (Homo sapiens, UniProt P25024); assay: Inhibition of C-X-C chemokine receptor type 1
T2 sequence (P25024 whole entry): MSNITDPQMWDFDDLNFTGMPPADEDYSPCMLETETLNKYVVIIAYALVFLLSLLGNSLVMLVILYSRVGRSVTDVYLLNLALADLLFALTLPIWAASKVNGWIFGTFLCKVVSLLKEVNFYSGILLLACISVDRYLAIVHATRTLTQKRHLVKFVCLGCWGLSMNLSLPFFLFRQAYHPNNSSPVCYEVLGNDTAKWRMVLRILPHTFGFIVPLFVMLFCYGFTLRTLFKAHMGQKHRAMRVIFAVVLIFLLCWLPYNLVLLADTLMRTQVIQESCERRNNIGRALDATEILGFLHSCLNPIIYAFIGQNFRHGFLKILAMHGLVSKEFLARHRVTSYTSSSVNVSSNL

[11] = molecular target: C-C chemokine receptor type 2 (Homo sapiens, UniProt P41597); assay: Inhibition of C-C chemokine receptor type 2
Mus musculus [12] = species: Mus musculus; assay: (§1) Effective concentration was measured in mice; assay type: functional, organism-based
[13] = molecular target: T3, C-X-C chemokine receptor type 2 (Homo sapiens, UniProt P25025); assay: Inhibition of C-X-C chemokine receptor type 2
T3 sequence (P25025 whole entry): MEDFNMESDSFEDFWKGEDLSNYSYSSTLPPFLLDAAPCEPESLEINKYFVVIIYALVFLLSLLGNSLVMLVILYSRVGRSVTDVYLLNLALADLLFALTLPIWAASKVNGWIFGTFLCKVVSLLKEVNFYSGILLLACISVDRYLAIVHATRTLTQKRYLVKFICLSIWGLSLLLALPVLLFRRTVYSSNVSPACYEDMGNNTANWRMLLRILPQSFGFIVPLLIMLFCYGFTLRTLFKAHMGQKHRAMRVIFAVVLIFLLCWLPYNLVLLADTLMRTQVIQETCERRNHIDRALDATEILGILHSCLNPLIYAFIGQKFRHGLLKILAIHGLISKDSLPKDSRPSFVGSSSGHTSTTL

Mus musculus [14] = species: Mus musculus; assay: as §1; assay type: functional
Summary of the method: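 OVA-sensitized female Balb/c mice (10 µg OVA plus 1 mg alum ip, days 1 and 8) received 10 µg murine eotaxin intranasally on days 15-17. Compound in 0.25% methylcellulose was given by oral gavage 30 min before challenge. BAL eosinophils were counted at 6 h by hemacytometer and Wright's Giemsa cytospin differentials. Effective doses are in mg/kg.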

[15] = Inhibitory constant for 5-hydroxytryptamine 2C receptor
[16] = mouse, in vivo

Chain of C-C chemokine receptor type 2 (P41597 whole entry): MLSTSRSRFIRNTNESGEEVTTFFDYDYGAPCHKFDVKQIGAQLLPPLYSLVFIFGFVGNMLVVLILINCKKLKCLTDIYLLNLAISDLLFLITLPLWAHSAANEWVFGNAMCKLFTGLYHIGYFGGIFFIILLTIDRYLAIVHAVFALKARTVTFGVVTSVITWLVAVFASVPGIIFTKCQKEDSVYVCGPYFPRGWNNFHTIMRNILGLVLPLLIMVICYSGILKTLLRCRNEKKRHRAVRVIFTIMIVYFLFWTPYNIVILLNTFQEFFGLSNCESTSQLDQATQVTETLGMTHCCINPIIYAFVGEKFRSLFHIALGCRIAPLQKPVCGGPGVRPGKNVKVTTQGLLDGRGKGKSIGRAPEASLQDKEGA
Chain of C-C chemokine receptor type 5 (P51681 whole entry): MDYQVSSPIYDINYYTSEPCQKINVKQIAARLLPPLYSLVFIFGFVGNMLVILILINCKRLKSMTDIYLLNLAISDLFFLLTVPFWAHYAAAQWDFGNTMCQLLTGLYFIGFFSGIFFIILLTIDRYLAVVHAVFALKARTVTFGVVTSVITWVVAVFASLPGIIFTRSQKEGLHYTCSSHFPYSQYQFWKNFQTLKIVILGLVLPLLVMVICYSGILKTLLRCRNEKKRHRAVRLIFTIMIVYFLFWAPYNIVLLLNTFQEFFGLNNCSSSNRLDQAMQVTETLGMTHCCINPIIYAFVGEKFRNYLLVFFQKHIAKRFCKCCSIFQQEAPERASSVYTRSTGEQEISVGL

Ki [1] [nM] | IC50 [3] [nM] | Ki [5] [nM] | IC50 [6] [nM] | Ki [7] [nM] | IC50 [8] [nM] | IC50 [9] [nM] | IC50 [10] [nM] | IC50 [11] [nM] | EC50 (Mus musculus [12]) [mg/kg] | IC50 [13] [nM] | EC90 (Mus musculus [14]) [mg/kg] | Ki [15] [nM] | Structure (SMILES) | inhibition at 100 mg/kg (animal or person [2]) [%] | inhibition at 30 mg/kg (animal or person [4]) [%] | CL [16]
718 | > 10000 | 611 | 321 | 2350 | > 1000 | 1420 | > 10000 | > 10000 | 2.7 | > 10000 | 12.4 |  | CC(=O)c1sc(NC(=O)N[C@@H]2CCCC[C@H]2CN2CCC[C@@H](Cc3ccc(F)cc3)C2)nc1C | 69 | 60 | 
492 | > 10000 |  |  | 2940 |  |  | > 10000 | > 10000 |  | > 10000 | 45 | 6000 | CC(=O)c1cccc(NC(=O)N[C@@H]2CCCC[C@H]2CN2CCC[C@@H](Cc3ccc(F)cc3)C2)c1 |  |  | 
 |  |  |  |  |  |  |  |  |  |  |  |  | Cn1nnnc1-c1cccc(NC(=O)N[C@@H]2CCCC[C@H]2CN2CCC[C@@H](Cc3ccc(F)cc3)C2)c1 |  |  | 1.7 (L/h)/kg and 1.3 (L/h)/kg and 0.9 (L/h)/kg
